Measurements taken from paper PMC2868107 (Biochemistry, 2010).
Read-outs that look alike come from different tables or passages of the source. Blank lines part the entries; values can stand above or below the molecule they belong to. Where a SMILES comes first, the peptide text is derived from it. Where no end group is shown, it is not given here.

Key:
[1] = target: T1, neuropilin-2 (Homo sapiens, UniProt O60462); experiment: Sedimentation velocity analytical ultracentrifugation with neuropilin-2; format: binding
T1 sequence (O60462 276-595 limits assumed): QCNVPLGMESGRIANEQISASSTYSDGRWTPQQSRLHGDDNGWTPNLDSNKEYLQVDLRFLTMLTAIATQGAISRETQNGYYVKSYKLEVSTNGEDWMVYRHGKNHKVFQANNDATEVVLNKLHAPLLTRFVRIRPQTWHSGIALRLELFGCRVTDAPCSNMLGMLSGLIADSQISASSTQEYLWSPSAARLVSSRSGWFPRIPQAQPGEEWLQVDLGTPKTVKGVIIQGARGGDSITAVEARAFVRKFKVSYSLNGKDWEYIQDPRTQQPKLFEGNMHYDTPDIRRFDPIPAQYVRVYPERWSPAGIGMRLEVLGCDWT
Procedure, shortened: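 Sedimentation velocity was run at 4°C and 40,000 rpm in 10 mM Tris pH 7.5, 150 mM NaCl, 1 mM sodium azide. Human neuropilin-2 b1b2 was held at 8 μM. The oxidised dimeric C-terminal Sema3F peptide was added at 2.5X molar excess. Absorbance was read at 280 nm. Sedimentation coefficient distributions (0.1–6 s) were fit to numerical Lamm equation solutions, using calculated buffer density, viscosity and partial specific volumes.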

[2] = target: Neuropilin-1 (Homo sapiens) (UniProt O14786); experiment: SPR; settings: cited from earlier work
[3] = target: T2, neuropilin-1 (Homo sapiens, UniProt O14786); format: binding
T2 sequence (O14786 273-586 limits assumed): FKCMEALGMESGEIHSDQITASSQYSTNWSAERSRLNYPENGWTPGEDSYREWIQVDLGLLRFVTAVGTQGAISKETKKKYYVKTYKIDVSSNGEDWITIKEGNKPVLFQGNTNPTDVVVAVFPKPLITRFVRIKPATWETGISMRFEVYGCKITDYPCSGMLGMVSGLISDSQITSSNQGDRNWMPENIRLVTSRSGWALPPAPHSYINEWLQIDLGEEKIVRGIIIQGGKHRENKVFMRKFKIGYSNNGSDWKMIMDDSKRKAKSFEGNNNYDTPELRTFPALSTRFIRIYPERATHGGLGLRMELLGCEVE

[4] = test system: axon; settings: cited from earlier work
[5] = test system: neuropilin-1; settings: cited from earlier work
[6] = target: core ligand binding region (b1b2) of human neuropilin-1 (human) (UniProt O14786); experiment: plate-based inhibition assay
[7] = target: T3, core ligand binding region (b1b2) of human neuropilin-2 (human, UniProt O60462 277-592); experiment: AUC
T3 sequence (looked up): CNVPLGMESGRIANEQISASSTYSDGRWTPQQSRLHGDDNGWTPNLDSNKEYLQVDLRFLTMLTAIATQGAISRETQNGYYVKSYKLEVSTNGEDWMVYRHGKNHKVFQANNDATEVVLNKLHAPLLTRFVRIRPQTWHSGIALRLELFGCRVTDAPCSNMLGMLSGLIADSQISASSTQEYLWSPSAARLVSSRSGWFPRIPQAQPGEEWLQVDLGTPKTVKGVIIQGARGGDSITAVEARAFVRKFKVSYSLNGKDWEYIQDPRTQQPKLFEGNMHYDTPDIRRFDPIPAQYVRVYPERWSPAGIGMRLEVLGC

[8] = target: core ligand binding region (b1b2) of human neuropilin-1 (human) (UniProt O14786); experiment: plate-based inhibition assay; remark: listed apart in the source
[9] = test system: furin; experiment: Furin processing of Sema3F C-terminus; format: cell-based; settings: C-terminal Hgh fusion, western blot
Procedure, shortened: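 The C-terminal neuropilin-binding region of human Sema3F (residues 605-785) was fused to human growth hormone. Cells were kept in α-MEM with 5% FBS, moved at 80% confluence to serum-free Hybridoma-SFM, and PEI-transfected with 1 μg DNA/mL at a 3:1 PEI:DNA ratio. Hosts were CHO, furin-deficient FD11, furin-overexpressing CHO, and COS-7 with or without furin inhibitors. Media were western-blotted with anti-Hgh polyclonal (1:10,000) and HRP anti-rabbit (1:20,000) antibodies, then chemiluminescence.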

Sequence of core ligand binding region (b1b2) of human neuropilin-1 (human) (O14786 22-923): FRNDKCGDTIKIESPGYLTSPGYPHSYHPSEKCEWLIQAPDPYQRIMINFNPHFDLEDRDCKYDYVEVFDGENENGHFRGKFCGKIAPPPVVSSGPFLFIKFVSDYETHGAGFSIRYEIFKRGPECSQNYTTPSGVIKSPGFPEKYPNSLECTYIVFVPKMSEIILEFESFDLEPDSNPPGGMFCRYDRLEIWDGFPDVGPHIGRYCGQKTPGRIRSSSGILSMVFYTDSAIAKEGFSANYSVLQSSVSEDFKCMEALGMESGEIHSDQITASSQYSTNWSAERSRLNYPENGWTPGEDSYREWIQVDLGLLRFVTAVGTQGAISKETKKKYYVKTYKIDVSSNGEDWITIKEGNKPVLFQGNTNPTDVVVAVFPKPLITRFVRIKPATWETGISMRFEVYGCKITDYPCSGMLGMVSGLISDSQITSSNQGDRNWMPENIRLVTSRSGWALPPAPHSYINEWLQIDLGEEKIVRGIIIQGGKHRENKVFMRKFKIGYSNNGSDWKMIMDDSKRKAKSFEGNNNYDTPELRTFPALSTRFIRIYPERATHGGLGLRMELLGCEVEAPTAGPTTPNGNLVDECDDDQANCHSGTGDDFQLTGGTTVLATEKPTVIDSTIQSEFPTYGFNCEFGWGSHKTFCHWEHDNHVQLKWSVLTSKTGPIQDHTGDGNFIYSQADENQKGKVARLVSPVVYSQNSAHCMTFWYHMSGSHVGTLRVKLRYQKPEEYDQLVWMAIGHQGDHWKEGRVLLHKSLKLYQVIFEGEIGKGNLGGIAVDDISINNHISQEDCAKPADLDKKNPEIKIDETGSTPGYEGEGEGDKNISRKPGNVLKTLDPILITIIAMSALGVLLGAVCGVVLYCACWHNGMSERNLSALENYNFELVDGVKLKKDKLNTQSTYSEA
Sequence of Neuropilin-1 (Homo sapiens) (O14786 22-923): as above

Molecule: VEGF (from UniProt P15692)
Kd [2]: 2000 nM

Molecule: CC(C)C[C@H](NC(=O)[C@H](Cc1c[nH]c2ccccc12)NC(=O)[C@@H](NC(=O)[C@H](C)N)[C@@H](C)O)C(=O)N1CCC[C@H]1C(=O)N1CCC[C@H]1C(=O)N[C@@H](CCCNC(=N)N)C(=O)O [ATWLPPR] (H-ATWLPPR-OH)
IC50 [3]: 10500 ± 2000 nM

Molecule: VEGF
effect on semaphorin mediated growth cone collapse [4]: directly antagonize semaphorin mediated growth cone collapse
increase in apparent affinity of VEGF with four fold higher neuropilin density [5]: twenty

B2: Sema3F (Ig-basic): C-terminal neuropilin binding region of human Sema3F (residues 605-785) with C-terminal human growth hormone fusion (protein)
chain: ANKNAVESVQYGVAGSAAFLECQPRSPQATVKWLFQRDPGDRRREIRAEDRFLRTEQGLLLRALQLSDRGLYSCTATENNFKHVVTRVQLHVLGRDAVHAALFPPLSMSAPPPPGAGPPTPPYQELAQLLAQPEVGLIHQYCQGYWRHVPPSPREAPGAPRSPEPQDQKKPRNRR
modifications: left off: Human Growth Hormone (Hgh), N-terminal, kept
processing state of Sema3F ([9]; CHO cells overexpressing furin): only the processed form
processing state of Sema3F ([9]; COS-7 cells, no furin inhibitor): nearly completely processed
proteolytic processing of Sema3F (fraction processed) ([9]; Cos7 cells, no furin inhibitor): > 95%
processing state of Sema3F ([9]; FD11 CHO cells lacking furin activity): solely the unprocessed form
processing state of Sema3F ([9]; wild-type CHO cells): a mixture of processed and unprocessed forms

More lines, main results first:

% of species, peak a ([1]; neuropilin-2 8 μM + C-Sema 2.5X molar excess, free C-Sema): 32%
c(M), peak a ([1]; neuropilin-2 8 μM + C-Sema 2.5X molar excess, free C-Sema (expected 10.7 kDa)): 11.1 ± 0.6 kDa
% of species, peak c ([1]; neuropilin-2 8 μM + C-Sema 2.5X molar excess, neuropilin-2 dimer): 4%
% of species, peak b ([1]; neuropilin-2 8 μM + C-Sema 2.5X molar excess, neuropilin-2 monomer): 58%
Molecule: GLIHQYCQGYWRHVPPSPREAPGAPRSPEPDQKKPRNRRHHPPDT (disulfide (positions not given here)) [C-Sema]
interaction with neuropilin-2 by sedimentation velocity ([1]; neuropilin-2 8 μM, peptide 2.5X molar excess): no significant interaction with neuropilin-2

% of species, peak b ([1]; neuropilin-2 alone, 8 μM, dimer): 3%
c(M), peak b ([1]; neuropilin-2 alone, 8 μM, dimer (expected 76.8 kDa)): 74.3 ± 3.0 kDa
s20,w, peak b ([1]; neuropilin-2 alone, 8 μM, dimer, 4°C, 10 mM Tris pH 7.5, 150 mM NaCl): 4.73 S
% of species, peak a ([1]; neuropilin-2 alone, 8 μM, monomer): 97%
c(M), peak a ([1]; neuropilin-2 alone, 8 μM, monomer (expected 38.4 kDa)): 37.9 ± 1.9 kDa
c(M), peak a ([1]; neuropilin-2 alone, 8 μM, monomer (expected 38.4 kDa), listed as neuropilin-2): 37.9 kDa
s20,w, peak a ([1]; neuropilin-2 alone, 8 μM, monomer, 4°C, 10 mM Tris pH 7.5, 150 mM NaCl): 3.03 S
B1: Neuropilin-2: core ligand binding region (b1b2) of human neuropilin-2 (protein)
chain: CNVPLGMESGRIANEQISASSTYSDGRWTPQQSRLHGDDNGWTPNLDSNKEYLQVDLRFLTMLTAIATQGAISRETQNGYYVKSYKLEVSTNGEDWMVYRHGKNHKVFQANNDATEVVLNKLHAPLLTRFVRIRPQTWHSGIALRLELFGCRVTDAPCSNMLGMLSGLIADSQISASSTQEYLWSPSAARLVSSRSGWFPRIPQAQPGEEWLQVDLGTPKTVKGVIIQGARGGDSITAVEARAFVRKFKVSYSLNGKDWEYIQDPRTQQPKLFEGNMHYDTPDIRRFDPIPAQYVRVYPERWSPAGIGMRLEVLGC

IC50 [6]: 45 nM
stoichiometry N [7]: 1 neuropilin-2:C-furSema
IC50 [8]: 46 nM
Molecule: GLIHQYCQGYWRHVPPSPREAPGAPRSPEPQDQKKPRNRR (also: disulfide-linked dimer (interchain disulfide))
